Data from ChEMBL document CHEMBL5724801, “EUbOPEN Chemogenomics Library - Multiplex” (2024).
Several values for one entry are separate records, joined by “and”; a condition that tells them apart may be missing. Equal entries are not always repeated.

Experiments:
Fibroblast = test: Multiplex assay against human fibroblast; assay type: toxicity, cell-based
Summary of the method: (§1)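 Cells stained live at seeding with Hoechst33342, BioTracker Green Microtubule Cytoskeleton Dye, MitoTracker Red and Annexin V Alexa Fluor 680 were imaged on a CQ1 microscope at 37°C and 5% CO2 after compound addition. Their classification by CellPathfinder machine-learning gating ran from Hoechst high-intensity objects versus normal cells, to healthy, pyknosed or fragmented nuclei among normal cells, to mitotic or apoptotic among pyknosed cells. Tubulin, mitochondrial-mass and membrane-permeability phenotypes are per cents of healthy-nucleus cells.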

HEK-293T = test: Multiplex assay against HEK293T; assay type: toxicity, cell-based; conditions: human; summary of the method: as §1
[1] = 12 h, 1 µM, compound concentration 1 uM
[2] = 12 h, 10 µM, compound concentration 10 uM
[3] = 24 h, 1 µM, compound concentration 1 uM
[4] = 24 h, 10 µM, compound concentration 10 uM
[5] = 48 h, 1 µM, compound concentration 1 uM
[6] = 48 h, 10 µM, compound concentration 10 uM

For `COc1ccc2[nH]c(I)c(CCNC(C)=O)c2c1` [IODOMELATONIN], the “Population Apoptotic (%)” value (Fibroblast; [1]) was 53% and 32%, the “Population Fragmented Nuclei (%)” value (Fibroblast; [1]) was 15% and 23% and the “Population Healthy Nuclei (%)” value (Fibroblast; [1]) was 64% and 60%. For the same compound, the “Population Hoechst High Intensity Objects (%)” value (Fibroblast; [1]) was 2% and 5%, the “Population Membrane Permeable-Phenotype (%)” value (Fibroblast; [1]) was 4% and 7% and the “Population Mitochondria Different-Phenotype (%)” value (Fibroblast; [1]) was 4% and 3%. For the same compound, the “Population Mitotic Cells (%)” value (Fibroblast; [1]) was 46% and 68%, the “Population Normal (%)” value (Fibroblast; [1]) was 97% and 94% and the “Population Pyknosed Nuclei (%)” value (Fibroblast; [1]) was 19% and 15%. For the same compound, the “Population Tubulin-Different-Phenotype (%)” value (Fibroblast; [1]) was 28% and 33%, the “Total Cell Count” value (Fibroblast; [1]) was 137 and 173 and the “Population Apoptotic (%)” value (Fibroblast; [2]) was 35% and 30%. The “Population Fragmented Nuclei (%)” value (Fibroblast; [2]) was 14% and 38%, the “Population Healthy Nuclei (%)” value (Fibroblast; [2]) was 64% and 44% and the “Population Hoechst High Intensity Objects (%)” value (Fibroblast; [2]) was 2% and 3%. For the same compound, the “Population Membrane Permeable-Phenotype (%)” value (Fibroblast; [2]) was 2% and 5%, the “Population Mitochondria Different-Phenotype (%)” value (Fibroblast; [2]) was 6% and 0% and the “Population Mitotic Cells (%)” value (Fibroblast; [2]) was 64% and 69%. For the same compound, the “Population Normal (%)” value (Fibroblast; [2]) was 97% and 96%, the “Population Pyknosed Nuclei (%)” value (Fibroblast; [2]) was 21% and 17% and the “Population Tubulin-Different-Phenotype (%)” value (Fibroblast; [2]) was 20% and 43%. For the same compound, the “Total Cell Count” value (Fibroblast; [2]) was 148 and 157, the “Population Apoptotic (%)” value (Fibroblast; [3]) was 62% and 57% and the “Population Fragmented Nuclei (%)” value (Fibroblast; [3]) was 16% and 26%. The “Population Healthy Nuclei (%)” value (Fibroblast; [3]) was 63% and 57%, the “Population Hoechst High Intensity Objects (%)” value (Fibroblast; [3]) was 0% and 5% and the “Population Membrane Permeable-Phenotype (%)” value (Fibroblast; [3]) was 0% and 6%. For the same compound, the “Population Mitochondria Different-Phenotype (%)” value (Fibroblast; [3]) was 7%, the “Population Mitotic Cells (%)” value (Fibroblast; [3]) was 37% and 42% and the “Population Normal (%)” value (Fibroblast; [3]) was 99% and 94%. The “Population Pyknosed Nuclei (%)” value (Fibroblast; [3]) was 20% and 15%, the “Population Tubulin-Different-Phenotype (%)” value (Fibroblast; [3]) was 27% and 39% and the “Total Cell Count” value (Fibroblast; [3]) was 134 and 176. For the same compound, the “Population Apoptotic (%)” value (Fibroblast; [4]) was 35% and 24%, the “Population Fragmented Nuclei (%)” value (Fibroblast; [4]) was 16% and 38% and the “Population Healthy Nuclei (%)” value (Fibroblast; [4]) was 58% and 41%. For the same compound, the “Population Hoechst High Intensity Objects (%)” value (Fibroblast; [4]) was 2% and 4%, the “Population Membrane Permeable-Phenotype (%)” value (Fibroblast; [4]) was 1% and 10% and the “Population Mitochondria Different-Phenotype (%)” value (Fibroblast; [4]) was 4% and 1%. The “Population Mitotic Cells (%)” value (Fibroblast; [4]) was 64% and 75%, the “Population Normal (%)” value (Fibroblast; [4]) was 97% and 95% and the “Population Pyknosed Nuclei (%)” value (Fibroblast; [4]) was 24% and 20%. The “Population Tubulin-Different-Phenotype (%)” value (Fibroblast; [4]) was 30% and 40%, the “Total Cell Count” value (Fibroblast; [4]) was 143 and 149 and the “Population Apoptotic (%)” value (Fibroblast; [5]) was 76% and 42%. The “Population Fragmented Nuclei (%)” value (Fibroblast; [5]) was 16% and 30%, the “Population Healthy Nuclei (%)” value (Fibroblast; [5]) was 64% and 55% and the “Population Hoechst High Intensity Objects (%)” value (Fibroblast; [5]) was 3% and 4%. The “Population Membrane Permeable-Phenotype (%)” value (Fibroblast; [5]) was 0% and 5%, the “Population Mitochondria Different-Phenotype (%)” value (Fibroblast; [5]) was 4% and 0% and the “Population Mitotic Cells (%)” value (Fibroblast; [5]) was 23% and 57%. For the same compound, the “Population Normal (%)” value (Fibroblast; [5]) was 96% and 95%, the “Population Pyknosed Nuclei (%)” value (Fibroblast; [5]) was 18% and 13% and the “Population Tubulin-Different-Phenotype (%)” value (Fibroblast; [5]) was 22% and 40%. The “Total Cell Count” value (Fibroblast; [5]) was 147 and 163, the “Population Apoptotic (%)” value (Fibroblast; [6]) was 60% and 38% and the “Population Fragmented Nuclei (%)” value (Fibroblast; [6]) was 29% and 48%. The “Population Healthy Nuclei (%)” value (Fibroblast; [6]) was 56% and 38%, the “Population Hoechst High Intensity Objects (%)” value (Fibroblast; [6]) was 7% and 2% and the “Population Membrane Permeable-Phenotype (%)” value (Fibroblast; [6]) was 1% and 10%. The “Population Mitochondria Different-Phenotype (%)” value (Fibroblast; [6]) was 1% and 5%, the “Population Mitotic Cells (%)” value (Fibroblast; [6]) was 40% and 61% and the “Population Normal (%)” value (Fibroblast; [6]) was 92% and 98%. For the same compound, the “Population Pyknosed Nuclei (%)” value (Fibroblast; [6]) was 13% and 12%, the “Population Tubulin-Different-Phenotype (%)” value (Fibroblast; [6]) was 22% and 57% and the “Total Cell Count” value (Fibroblast; [6]) was 159 and 150. The “Population Apoptotic (%)” value (HEK-293T; [1]) was 42% and 59%, the “Population Fragmented Nuclei (%)” value (HEK-293T; [1]) was 4% and 5% and the “Population Healthy Nuclei (%)” value (HEK-293T; [1]) was 80% and 84%. For the same compound, the “Population Hoechst High Intensity Objects (%)” value (HEK-293T; [1]) was 5% and 7%, the “Population Membrane Permeable-Phenotype (%)” value (HEK-293T; [1]) was 1% and 0% and the “Population Mitochondria Different-Phenotype (%)” value (HEK-293T; [1]) was 43% and 64%. The “Population Mitotic Cells (%)” value (HEK-293T; [1]) was 57% and 40%, the “Population Normal (%)” value (HEK-293T; [1]) was 94% and 92% and the “Population Pyknosed Nuclei (%)” value (HEK-293T; [1]) was 14% and 10%. For the same compound, the “Population Tubulin-Different-Phenotype (%)” value (HEK-293T; [1]) was 35% and 32%, the “Total Cell Count” value (HEK-293T; [1]) was 388 and 400 and the “Population Apoptotic (%)” value (HEK-293T; [2]) was 38% and 46%. For the same compound, the “Population Fragmented Nuclei (%)” value (HEK-293T; [2]) was 11% and 8%, the “Population Healthy Nuclei (%)” value (HEK-293T; [2]) was 77% and the “Population Hoechst High Intensity Objects (%)” value (HEK-293T; [2]) was 8% and 12%. For the same compound, the “Population Membrane Permeable-Phenotype (%)” value (HEK-293T; [2]) was 0%, the “Population Mitochondria Different-Phenotype (%)” value (HEK-293T; [2]) was 52% and 62% and the “Population Mitotic Cells (%)” value (HEK-293T; [2]) was 61% and 53%. The “Population Normal (%)” value (HEK-293T; [2]) was 91% and 87%, the “Population Pyknosed Nuclei (%)” value (HEK-293T; [2]) was 10% and 14% and the “Population Tubulin-Different-Phenotype (%)” value (HEK-293T; [2]) was 29% and 25%. The “Total Cell Count” value (HEK-293T; [2]) was 445 and 316, the “Population Apoptotic (%)” value (HEK-293T; [3]) was 38% and 44% and the “Population Fragmented Nuclei (%)” value (HEK-293T; [3]) was 8% and 9%. For the same compound, the “Population Healthy Nuclei (%)” value (HEK-293T; [3]) was 80% and 78%, the “Population Hoechst High Intensity Objects (%)” value (HEK-293T; [3]) was 3% and 8% and the “Population Membrane Permeable-Phenotype (%)” value (HEK-293T; [3]) was 1% and 0%. The “Population Mitochondria Different-Phenotype (%)” value (HEK-293T; [3]) was 24% and 37%, the “Population Mitotic Cells (%)” value (HEK-293T; [3]) was 61% and 55% and the “Population Normal (%)” value (HEK-293T; [3]) was 96% and 91%. The “Population Pyknosed Nuclei (%)” value (HEK-293T; [3]) was 11%, the “Population Tubulin-Different-Phenotype (%)” value (HEK-293T; [3]) was 23% and 14% and the “Total Cell Count” value (HEK-293T; [3]) was 511 and 497.
